The subject of assay [1] is MBP-sAnk1_29–155 / GST-Obsc6231–6260. It counts as binding, rat. As to conditions: for molar excess of peptide over sAnk1 needed to inhibit binding by 50%: binding of GST-Obsc6231–6260 construct to sAnk1, 1 µM MBP-sAnk1, SPR. In outline:
(§1)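 Each GST-obscurin fusion was expressed in BL21* pLysS cells (1 mM IPTG, 4 h), affinity-purified, and captured by anti-GST on a CM5 SPR chip. 1 µM MBP-sAnk1 was pre-mixed with synthetic 6316–6345 or 6231–6260 oligopeptide at varying relative molar amounts, then flowed over the chip. Inhibition constant = reciprocal of the peptide:sAnk1 concentration ratio blocking maximal binding by 50%.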

Assay [2] deals with MBP-sAnk1_29–155 / GST-Obsc6316–6345. Set-up: species or system rat. Particulars: binding to GST-Obsc6316–6345. In outline:
as §1

In assay [3] the test system is MBP-sAnk1_29–155. Description: SPR direct binding of GST-obscurin constructs to MBP-sAnk1. Set-up: species or system rat. Particulars: GST fusion constructs vs MBP-sAnk1_29–155. An outline of the steps:
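GST-obscurin constructs, expressed in BL21* pLysS cells (1 mM IPTG, 4 h) and affinity-purified, were captured by anti-GST on a CM5 chip. MBP-sAnk1 was applied over a wide concentration range. Signal from a GST-only chip and a buffer blank was subtracted. Kinetic rate constants and KD came from 1:1 binding model fits.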

The subject of assay [4] is MBP-sAnk1_29–155. Description: SPR competition, oligopeptide inhibition of MBP-sAnk1 binding. Also on record: species or system rat. As to conditions: binding of MBP-sAnk1_29–155 to either GST-Obsc6316–6345 or GST-Obsc6231–6260.

Turning to “Obsc6231–6260 oligopeptide: synthetic oligopeptide containing obscurin residues 6231–6260”, the “molar excess of peptide over sAnk1 needed to inhibit binding by 50%” value in assay [1] was ~ 6 fold molar excess.

For the substance “Obsc6316–6345 oligopeptide: synthetic oligopeptide containing obscurin residues 6316–6345 (GAAWPGAGTGELLWDVHSHVVRETTQRTYT; UniProt Q5VST9 6316-6345, looked up, fragment)”, the “Ratio of inhibition constants, 6316–6345 to 6231–6260 oligopeptide” value in assay [2] turned out to be 3.00; in assay [1] (binding to GST-Obsc6231–6260) it was 3.29. In addition, in assay [1], the “molar excess of peptide over sAnk1 needed to inhibit binding by 50%” value is ~ 2 fold molar excess. Also, the “binding to sAnk1 by SPR (in words)” value in the assay on MBP-sAnk1_29–155 [3] is “no significant difference in binding between Obsc6316–6436 and Obsc6316–6345”. The “relative inhibition of binding vs 6231–6260 oligopeptide” value with MBP-sAnk1_29–155 [4] is listed as ~ 3 fold.

The values are drawn from article PMC3000613 (Biochemistry, 2010).
